From PubChem
PfHsp90 yeast 2: growth inhibition of PfHsp90-expressing yeast, primary screen, antimalarial PfHsp90 inhibitor project, S. cerevisiae, BacTiter-Glo luminescence, single point, set 2; BacTiter-Glo ATP, 48 h; yeast lacking PDR1 and PDR3 efflux regulators; 310,000 compounds, 0.32% hits; inhibition, % at 9.4 µM;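 active = every replicate shows inhibition above about 80%, whatever the replicate mean, limit read from the data; inconclusive = mean inhibition reaches the set limit but some replicate falls short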;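 also: 0% = DMSO neutral controls and 100% = 20 µM radicicol positive controls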
Ecoli rRNA inh: reduced GFP signal of wild-type E. coli, primary screen, bacterial rRNA inhibitor project, GFP/RFP fluorescence, OD600, single point; E. coli WT GFP vs humanized-ribosome RFP mutants, 24 h; stronger effect = lower value; DMSO median 0, no signal -100; GFP signal change (wild-type ribosome), % (concentration not given with the values); 350,000 compounds, 1.6% hits;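 active = significant combined selectivity score with lowered wild-type GFP, culture density cut under 30%, mutant RFP and density less affected; inactive = any of these conditions unmet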
S100A4 inh HTS: inhibitors of S100A4-myosin IIA peptide binding, primary screen, biochemical, fluorescence polarization, TAMRA-MyoIIA peptide. inhibition, % at 10.7 µM. 360,000 compounds, 0.14% hits. Protein S100-A4 (Homo sapiens), P26447. AID 652163, 2013;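 active = mean inhibition of at least 70% across replicates, with every replicate also reaching that level; inconclusive = mean inhibition reaches 70% but some replicates fall short; inactive = mean inhibition below 70%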
Target sequence (P26447 whole entry, looked up): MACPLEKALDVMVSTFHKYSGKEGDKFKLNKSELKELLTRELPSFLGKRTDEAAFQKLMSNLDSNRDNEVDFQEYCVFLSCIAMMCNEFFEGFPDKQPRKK
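Material: S100A4 monomer protein | Medium: HEPES pH 7.2 with CaCl2, KCl, NaCl, DTT, Triton | Reagent: Labelled myosin peptide probe, 5 nM | Doses: One dose per compound | Times: 5 min incubation before reading | Benchmarks: Neutral control DMSO, positive control TFP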
Cneo AK release: Cryptococcus neoformans cell lysis inducers, primary screen, AK release luminescence, single concentration | 360,000 compounds, 0.2% hits | lysis activity, % at 15 µM | C. neoformans lysis, adenylate kinase release luminescence, 4 h; normalised: neutral wells 0, clomiphene wells 100;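 active = mean lysis activity across replicates of at least 80%, whatever share of replicates individually reach that level; inactive = mean lysis activity below 80%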
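Material: C. neoformans cells; Schedule: 4 h static compound exposure, 37 °C, read 1 h post-reagent; Measured by: adenylate kinase release luminescence; Read-out: signal increase indicating cell lysis; Controls: Clomiphene as positive lysis control.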
DENV2 CPE rescue: inhibitors of DENV2 cytopathic effect, primary screen, cell-based, plate reader, single concentration; DENV2-infected cells, cytopathic effect rescue; CPE inhibition, % at 9.99 µM; 350,000 compounds, 1.7% hits; in the data active = CPE inhibition above about 20%, passing the limit was not always enough; inconclusive = no clear call, values can overlap the other calls; tested in BHK-21 cells;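 also: 0% = median of neutral control wells and 100% = median of positive control wells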
MLL AF4-AF9 inh: inhibitors of AF4 peptide binding to AF9, primary screen, biochemical, AlphaScreen, biotin-AF4 peptide, FLAG-AF9, single point. inhibition, % at 10 µM. 350,000 compounds, 0.47% hits;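 active = every replicate reaching a set inhibition limit, whatever the replicate mean, cut at about 25% in these data; inconclusive = mean inhibition reaches that limit but some replicates miss it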;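 also: 0% = plate neutral control median and 100% = total signal loss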
Target sequence (P42568 whole entry, looked up): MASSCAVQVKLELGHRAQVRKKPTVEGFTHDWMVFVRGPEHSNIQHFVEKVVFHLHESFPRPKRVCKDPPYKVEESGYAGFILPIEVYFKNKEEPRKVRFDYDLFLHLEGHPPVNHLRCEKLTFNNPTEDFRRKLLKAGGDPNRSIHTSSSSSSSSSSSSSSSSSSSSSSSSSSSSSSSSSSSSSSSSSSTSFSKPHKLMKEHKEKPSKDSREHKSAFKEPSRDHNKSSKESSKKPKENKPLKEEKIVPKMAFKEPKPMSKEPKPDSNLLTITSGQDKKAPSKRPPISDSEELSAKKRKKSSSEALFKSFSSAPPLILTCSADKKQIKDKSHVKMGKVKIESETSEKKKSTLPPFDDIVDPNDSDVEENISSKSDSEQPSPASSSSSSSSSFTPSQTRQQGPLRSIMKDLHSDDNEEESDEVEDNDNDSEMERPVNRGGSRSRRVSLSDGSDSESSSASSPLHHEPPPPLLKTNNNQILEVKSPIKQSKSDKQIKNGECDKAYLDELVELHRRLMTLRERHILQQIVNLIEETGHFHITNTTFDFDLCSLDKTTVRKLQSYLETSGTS
AlphaScreen intf: AlphaScreen signal interference counter-screen, dose response, artefact control, biochemical, cherry-picked samples, luminescence; AC50, µM (series often up to 12 µM), for the others: at the highest dose activity change, negative = inhibition; 530 compounds, 45% hits; shares compounds with MLL AF4-AF9 inh; AID 720494, 2013; cut-off not given, nearly all actives have AC50 up to about 14 µM
Numbers without * were called inactive. Sampled rows, rich in hits. Any-hit rate of the full collection: about 3.2%.

COc1cccc(C(=O)N2C[C@H]3[C@@H](c4ccccc42)[C@H](CO)N3C(=O)c2ccccc2)c1 was read as Ecoli rRNA inh 1, S100A4 inh HTS -5, Cneo AK release 3, DENV2 CPE rescue 17 and MLL AF4-AF9 inh -1.
`COc1ccc(S(=O)(=O)N[C@H]2CC[C@H](CC(=O)NCc3ccccc3F)O[C@H]2CO)cc1` gave Ecoli rRNA inh 2, S100A4 inh HTS -6, Cneo AK release 1, DENV2 CPE rescue 14 and MLL AF4-AF9 inh -1.
For CCN(CC)c1ccc(CNc2nc3ccccc3n2CCN2CCCCC2)cc1 the results were PfHsp90 yeast 2 -5, Ecoli rRNA inh -51, S100A4 inh HTS -8, DENV2 CPE rescue -1, MLL AF4-AF9 inh 44* and AlphaScreen intf -28%.
Screening COc1ccc(N2CCN(CCCNC(=O)C(=O)c3c(C)n(C)c4ccccc34)CC2)cc1 returned PfHsp90 yeast 2 10, Ecoli rRNA inh -3, S100A4 inh HTS -3, Cneo AK release -1, DENV2 CPE rescue 5, MLL AF4-AF9 inh 37* and AlphaScreen intf -20%.
`COc1ccc(-c2oc3ccccc3c(=O)c2OC(C)=O)cc1` gave PfHsp90 yeast 2 3, Ecoli rRNA inh -30, S100A4 inh HTS 3, Cneo AK release 6, DENV2 CPE rescue -1, MLL AF4-AF9 inh 55* and AlphaScreen intf 7.3µM*.
CC(=O)c1cccc2c(O)c(C3=Nc4ccccc4C3=O)[nH]c12 was read as PfHsp90 yeast 2 -25, S100A4 inh HTS -12, Cneo AK release -3, MLL AF4-AF9 inh 40* and AlphaScreen intf 3.5µM*.
`CC1NC(=O)NC1CCCCCC(=O)Nc1ccc(F)cc1` (stereo not drawn) gave Ecoli rRNA inh 6, S100A4 inh HTS -2, DENV2 CPE rescue -1, MLL AF4-AF9 inh 93* and AlphaScreen intf 0.68µM*.
For C[C@@H]1CN([C@H](C)CO)C(=O)Cc2cc(NC(=O)CCCCCC(=O)Nc3ccccc3N)ccc2O[C@H]1CN(C)Cc1ccc(C(F)(F)F)cc1 the results were Ecoli rRNA inh 1, S100A4 inh HTS 30, Cneo AK release 1, DENV2 CPE rescue 18 and MLL AF4-AF9 inh -2.
Screening C[C@H]1CN([C@@H](C)CO)C(=O)CCCn2cc(nn2)CO[C@@H]1CN(C)C(=O)Nc1ccc(C(C)(C)C)cc1 returned Ecoli rRNA inh 6, S100A4 inh HTS 2, Cneo AK release 0, DENV2 CPE rescue 14 and MLL AF4-AF9 inh 3.
Screening O=c1c2ccccc2nc(/C=C/c2cccnc2)n1Cc1ccccc1 returned PfHsp90 yeast 2 16, Ecoli rRNA inh -35, S100A4 inh HTS -13, DENV2 CPE rescue -5, MLL AF4-AF9 inh 39* and AlphaScreen intf -20%.
COc1ccccc1S(=O)(=O)N[C@@H]1CC[C@@H](CCNC(=O)C2CC2)O[C@H]1CO was read as Ecoli rRNA inh 2, S100A4 inh HTS -6, Cneo AK release 2, DENV2 CPE rescue 2 and MLL AF4-AF9 inh 0.
For COc1ccccc1C(CCNCc1ccc(N(C)C)cc1)c1ccc(OC(C)C)cc1 (stereo not drawn) the results were PfHsp90 yeast 2 12, Ecoli rRNA inh -58, S100A4 inh HTS -7, Cneo AK release 16, DENV2 CPE rescue 9, MLL AF4-AF9 inh 74* and AlphaScreen intf 2.9µM*.
For Nc1ccc2[nH]ncc2c1 the results were PfHsp90 yeast 2 8, Ecoli rRNA inh -2, S100A4 inh HTS 6, Cneo AK release 0, DENV2 CPE rescue -7, MLL AF4-AF9 inh 45* and AlphaScreen intf -17%.
Screening Cc1noc(C)c1NC(=O)N(C)C[C@@H]1Oc2ccc(NS(=O)(=O)c3cn(C)cn3)cc2CC(=O)N([C@H](C)CO)C[C@@H]1C returned Ecoli rRNA inh 4, S100A4 inh HTS 1, Cneo AK release -2, DENV2 CPE rescue 0 and MLL AF4-AF9 inh -2.
Cc1[nH]c2ccccc2c1C(C#N)(C#N)C1C(=O)c2ccccc2C1=O was read as PfHsp90 yeast 2 1, Ecoli rRNA inh -22, S100A4 inh HTS 2, Cneo AK release 2, DENV2 CPE rescue 3, MLL AF4-AF9 inh 65* and AlphaScreen intf 2µM*.
CCOc1ccc(NCc2cccn2-c2nnc(N3CCC(C(=O)NCCCN4C(C)CCCC4C)CC3)s2)cc1 (stereo not drawn) was read as PfHsp90 yeast 2 -10, Ecoli rRNA inh 2, S100A4 inh HTS 19, Cneo AK release 12, DENV2 CPE rescue 5, MLL AF4-AF9 inh 51* and AlphaScreen intf 11µM*.
`C[C@H](CO)N1C[C@H](C)[C@H](CN(C)Cc2ccc(F)cc2)Oc2ncc(C3=CCCC3)cc2C1=O` gave Ecoli rRNA inh -2, S100A4 inh HTS 7, Cneo AK release 65, DENV2 CPE rescue -6 and MLL AF4-AF9 inh -3.
Screening O=C(N/N=C/c1cc(Cl)cc([N+](=O)[O-])c1O)c1cccc(S(=O)(=O)N2CCOCC2)c1 returned PfHsp90 yeast 2 -12, Ecoli rRNA inh 7, S100A4 inh HTS -4, Cneo AK release -1, DENV2 CPE rescue -6, MLL AF4-AF9 inh 36* and AlphaScreen intf 12µM*.
For COc1cc(OC)c2c(-c3ccccc3)cc(=O)oc2c1C(CCN1CCCC(C)C1)c1ccc(N(C)C)cc1 (stereo not drawn) the results were PfHsp90 yeast 2 -21, Ecoli rRNA inh -53, S100A4 inh HTS 3, Cneo AK release 2, DENV2 CPE rescue -15, MLL AF4-AF9 inh 67* and AlphaScreen intf 3µM*.
Screening O=C(NC1CCCCC1)N[C@H]1C=C[C@H](CC(=O)N2CCOCC2)O[C@H]1CO returned Ecoli rRNA inh 1, S100A4 inh HTS -3, Cneo AK release 0, DENV2 CPE rescue 15 and MLL AF4-AF9 inh 1.
Screening Cc1ccc2c(c1)c1c(n2CC(O)CN2CCCCCC2)CCCC1 (stereo not drawn) returned PfHsp90 yeast 2 -10, Ecoli rRNA inh 0, S100A4 inh HTS -1, Cneo AK release 0, DENV2 CPE rescue 8, MLL AF4-AF9 inh 35* and AlphaScreen intf -7%.
